In paper PMC6071920 (MedChemComm, 2016):
“And” between values parts separate entries of the source, which are not always exact repeats. Equal values may be shown once. Read-outs that look alike come from different tables or passages of the source. Each block holds one compound with its values, some of them ahead of it.

What was measured:
[1] = system: TSPO A147T over-expressing 293T cells; test: Proliferation; assay type: cell-based, human; conditions: 48 h, BrdU ELISA
Outline: (§1)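 Clonally selected 293T cells, lentivirally transduced with human TSPO WT or A147T, puromycin-selected, grown in DMEM with 10% FBS, 100 U ml−1 penicillin/streptomycin and 2 mM glutamine. BrdU labelled at 37 °C for 4 h, then detected by BrdU ELISA. Stopped with 1 M sulfuric acid and read at 450 nm. Normalised to vehicle controls; one-way ANOVA with Dunnett's test.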

[2] = system: TSPO WT over-expressing 293T cells; test: Proliferation; assay type: cell-based, human; conditions: 48 h, BrdU ELISA
Outline: as §1

TSPO A147T [3] = assay type: binding, human; conditions: fold discrimination (loss of affinity at TSPO A147T versus TSPO WT)
TSPO A147T [4] = biological target: TSPO A147T (Homo sapiens, UniProt P30536); assay type: binding
TSPO A147T (Homo sapiens, UniProt P30536), sequence (P30536 whole entry, stated change not applied): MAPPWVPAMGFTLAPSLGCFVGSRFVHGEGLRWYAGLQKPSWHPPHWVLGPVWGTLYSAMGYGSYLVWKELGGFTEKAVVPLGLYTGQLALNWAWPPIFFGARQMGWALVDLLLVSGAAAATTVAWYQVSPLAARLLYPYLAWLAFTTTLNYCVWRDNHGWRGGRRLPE

TSPO [5] = conditions: cited from earlier work; for Fold reduction of affinity in LABs compared to HABs: brain tissue or lymphocytes
TSPO [6] = conditions: read-out: Ki for the TSPO; cited from earlier work
TSPO WT = TSPO WT (Homo sapiens, UniProt P30536, T147A); assay type: binding; conditions: 3b versus 3a; 4b versus 4a
TSPO WT, sequence (P30536 whole entry T147A): as the sequence (P30536 whole entry, stated change not applied) above, with T147A counted along it

[7] = cited from earlier work
rat TSPO = conditions: read-out: Affinity commonly reported at the rat TSPO; cited from earlier work

Compound: CCN(CC)C(=O)Cc1c(-c2ccc(OC)cc2)nn2c(C)cc(C)nc12 [DPA-713]
Effect on proliferation at 100 μM, TSPO A147T cells [1]: did not significantly affect proliferation
Effect on proliferation at 100 μM, TSPO WT cells [2]: did not significantly affect proliferation

Compound: CCN(CC)C(=O)Cn1c2ccccc2c2cc(Br)ccc21 [Compound 4a, 2-(3-Bromo-9H-carbazole-9-yl)-N,N-diethylacetamide]
TSPO A147T Ki/TSPO WT Ki (TSPO A147T [3]): 5

Compound: CCN(CC)C(=O)Cn1c2ccccc2c2ccccc21 [Compound 3a, 2-(9H-Carbazol-9-yl)-N,N-diethylacetamide]
TSPO A147T Ki/TSPO WT Ki (TSPO A147T [3]): 6

Compound: CCN(CC)C(=O)Cn1c2ccccc2c2cc(-c3ccccc3)ccc21 [Compound 5a, N,N-Diethyl-2-(3-phenyl-9H-carbazole-9-yl)acetamide]
TSPO A147T Ki/TSPO WT Ki (TSPO A147T [3]): 5- to 6

Fold improved (higher) affinity at TSPO A147T than the comparator analogue (TSPO A147T [4]; 4b versus 4a, 5c versus 3a): 2 ×
Compound: CCN(CC)C(=O)Cn1c2ccccc2c2cc(-c3ccc(OC)cc3)ccc21 [Compound 5c, N,N-Diethyl-2-(3-(4-methoxyphenyl)-9H-carbazole-9-yl)acetamide]

Compound: CCN(Cc1ccccc1)C(=O)Cn1c(=O)n(C)c2cnc(-c3ccccc3)nc21 [XBD-173]
Fold reduction of affinity in LABs compared to HABs (TSPO [5]): 13 fold
Ki (TSPO [5]; read-out: Affinity at LABs, LAB brain tissue): 30.3 nM
TSPO A147T Ki/TSPO WT Ki (TSPO A147T [3]): 5 and 5- to 6

Compound: NC(=O)c1nc(-c2ccccc2)c2ccccc2n1 [4-phenyl quinazoline-2-carboxamide]
Ki (TSPO [6]): 0.5 nM

Fold lower affinity at TSPO WT than the N,N-diethylamide analogue (TSPO WT): 3 ×
Fold reduction in TSPO A147T affinity compared to 3a (TSPO A147T [4]; 3b versus 3a): 2.6 ×
Compound: CCN(Cc1ccccc1)C(=O)Cn1c2ccccc2c2ccccc21 [Compound 3b, N-Benzyl-2-(9H-carbazol-9-yl)-N-ethylacetamide]
Effect on proliferation at 100 μM, TSPO A147T cells [1]: did not significantly affect proliferation
Effect on proliferation at 100 μM, TSPO WT cells [2]: did not significantly affect proliferation

Compound: COc1ccccc1CN(C(C)=O)c1cnccc1Oc1ccccc1 [PBR-28]
Fold reduction of affinity in LABs compared to HABs (TSPO [5]): 55 fold

Compound: CCC(C)N(C)C(=O)c1cc2ccccc2c(-c2ccccc2Cl)n1 (centres unmarked) [PK 11195]
In vivo bioavailability [7]: poor in vivo bioavailability
Ki (rat TSPO): 0.7 to 18 nM
